The source made the active and inactive calls. The calls are words filed in the database; no cut-off is given here.
Experiments:
[1] = target: T1, Sphingosine 1-phosphate receptor 4 (Homo sapiens, UniProt O95977); experiment: Agonist activity at recombinant human S1P4 expressed in CHO cell membranes assessed as stimulation of [35S]-GTPgammaS binding measured after 45 mins by liquid scintillation counting method; format: functional, Membrane
T1 sequence (O95977 whole entry): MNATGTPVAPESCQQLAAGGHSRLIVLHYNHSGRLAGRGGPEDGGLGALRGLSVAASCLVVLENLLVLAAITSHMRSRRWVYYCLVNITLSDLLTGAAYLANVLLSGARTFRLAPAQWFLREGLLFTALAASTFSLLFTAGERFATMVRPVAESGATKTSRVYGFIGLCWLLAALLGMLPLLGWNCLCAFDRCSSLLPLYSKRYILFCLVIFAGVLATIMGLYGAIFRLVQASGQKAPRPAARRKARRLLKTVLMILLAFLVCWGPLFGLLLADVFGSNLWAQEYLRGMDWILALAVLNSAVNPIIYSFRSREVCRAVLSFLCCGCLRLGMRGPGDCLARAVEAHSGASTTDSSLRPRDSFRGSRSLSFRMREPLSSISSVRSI

[2] = Antimigratory activity against human T cells assessed as inhibition of S1P-induced T cell migration preincubated for 10 mins followed by addition of S1P measured after 120 mins by calcein-AM dye based fluorescence analysis; format: functional
Rattus norvegicus [3] = experiment: Antiinflammatory activity in complete freund's adjuvant-induced Lewis rat model of arthritis assessed as reduction in paw edema at 0.5 mg/kg, po administered via gavage once daily and measured at day 18 to 22 by plethysmometric method; format: functional, organism-based; conditions: time 18-22 day
[4] = Drug concentration in Lewis rat blood assessed as concentration of parent compound at 2 mg/kg, po measured at 4 hrs by LC-MS/MS analysis; format: ADME, organism-based; conditions: Lewis, blood, read-out: Ct
Outline: (§1)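 Lewis rats (n = 2−4) dosed orally at 0.5, 1, 2 or 5 mg/kg; blood parent and phosphate metabolite concentrations and lymphocyte counts taken 4 and 24 h post-dose; phosphate-to-parent ratio from 24 h levels; significance versus vehicle by ANOVA with Dunnett's test.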

[5] = Cardiotoxicity in human iPSC derived cardiomyocytes assessed as change in heart rate at 10 nM measured over 2 hrs by multi-electrode array relative to control; format: toxicity, cell-based; conditions: stem cell-derived cardiomyocyte, 0.01 µM
Outline: (§2)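 Phosphate metabolite of each compound prepared and tested on cultured human induced pluripotent stem cell-derived cardiomyocytes at 1 and 10 nM; beat rate change averaged over three or more replicates per concentration unless noted (some n = 2).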

[6] = AUC ratio in orally dosed cynomolgus monkey blood assessed as phosphate metabolite to parent compound; format: ADME, organism-based, Macaca fascicularis; conditions: in vivo, po
Outline: (§3)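 Phosphate-to-parent ratio computed as blood AUC ratio after oral dosing in rats, dogs and monkeys.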

[7] = Pulmonary toxicity in Lewis rat assessed as fold elevation of BAL protein content at 2 mg/kg, po by chemistry analyzer based analysis relative to control; format: organism-based; conditions: in vivo
Outline: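 Lewis rats dosed orally; bronchoalveolar lavage protein measured at study end, expressed as fold over vehicle control.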

[8] = Clearance in Sprague- Dawley rat at 1 mg/kg, iv; format: ADME, organism-based; conditions: in vivo
Rattus norvegicus [9] = experiment: Antiinflammatory activity in complete freund's adjuvant-induced Lewis rat model of arthritis assessed as increase in paw volume at 2.5 mg/kg, po administered via gavage once daily by plethysmometric method; format: functional, organism-based
[10] = Volume of distribution at steady state in Sprague- Dawley rat at 1 mg/kg, po or 1 mg/kg, iv; format: ADME, organism-based; conditions: in vivo, read-out: Vdss
Outline: (§4)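 Single IV and oral dosing in male animals, n = 3. Rats were Sprague-Dawley. Vehicle: 18.4% hydroxypropyl-β-cyclodextrin in 13.8 mM citric acid. Blood concentrations followed over time; terminal T1/2 and steady-state volume of distribution taken from the IV dose.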

[11] = Oral bioavailability in Sprague- Dawley rat at 1 mg/kg; format: ADME, organism-based; conditions: in vivo
[12] = Reduction in circulating lymphocytes count in Lewis rat at 2 mg/kg, po measured at 24 hrs by hematology analyzer based analysis; format: Functional, organism-based; parameters: scale not given: the % may be the effect or the level left; conditions: in vivo
Outline: (§5)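 Lewis rats (n = 2−4) dosed orally; whole-blood lymphocyte counts taken 4 h and 24 h after dosing and reduction expressed versus vehicle-treated rats. Significance by ANOVA with Dunnett's test (p < 0.05 vs vehicle). Blood levels of parent and phosphate metabolite measured at the same time points in this PK/PD screen.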

Rattus norvegicus [13] = experiment: Antiinflammatory activity in complete freund's adjuvant-induced Lewis rat model of arthritis assessed as reduction in paw swelling at 0.5 mg/kg, po administered via gavage once daily and measured at day 18 to 22 by plethysmometric method relative to control; format: functional; parameters: scale not given: the % may be the effect or the level left; conditions: time 18-22 day
[14] = Terminal half life in Sprague- Dawley rat at 1 mg/kg, po or 1 mg/kg, iv; format: ADME, organism-based; conditions: in vivo, read-out: beta t1/2 (converted); outline: as §4
[15] = AUC ratio in orally dosed Sprague-Dawley rat blood assessed as phosphate metabolite to parent compound; format: ADME, organism-based; conditions: in vivo, po; outline: as §3
[16] = Half life in Lewis rat at 2 mg/kg, po measured at 4 to 72 hrs; format: ADME, organism-based; conditions: Lewis, in vivo, time 4-72 hrs
Outline: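 Half-life estimated from oral-dosing blood PK profiles in Lewis rats sampled at four time points: 4, 24, 48 and 72 h.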

Rattus norvegicus [17] = experiment: Reduction in circulating lymphocytes count in Lewis rat at 2 mg/kg, po measured at 4 hrs by hematology analyzer based analysis; format: functional; parameters: scale not given: the % may be the effect or the level left; outline: as §5
[18] = Clearance in cynomolgus monkey at 1 mg/kg, iv; format: ADME, organism-based, Macaca fascicularis; conditions: in vivo
[19] = Volume of distribution at steady state in cynomolgus monkey at 1 mg/kg, po or 1 mg/kg, iv; format: ADME, organism-based, Macaca fascicularis; conditions: in vivo, read-out: Vdss; outline: as §4
[20] = Terminal half life in cynomolgus monkey at 1 mg/kg, po or 1 mg/kg, iv; format: ADME, organism-based, Macaca fascicularis; conditions: in vivo, read-out: beta t1/2 (converted); outline: as §4
Rattus norvegicus [21] = experiment: Antiinflammatory activity in complete freund's adjuvant-induced Lewis rat model of arthritis assessed as reduction in paw edema administered via oral gavage once daily by plethysmometric method; format: functional, organism-based
[22] = Drug concentration in Lewis rat blood assessed as concentration of parent compound at 2 mg/kg, po measured at 24 hrs by LC-MS/MS analysis; format: ADME, organism-based; conditions: in vivo, read-out: Ct; outline: as §1
[23] = Oral bioavailability in cynomolgus monkey at 1 mg/kg; format: ADME, organism-based, Macaca fascicularis; conditions: in vivo
[24] = Ratio of drug metabolism in Lewis rat blood assessed as phosphate ester metabolite to parent drug at 2 mg/kg, po measured at 24 hrs by LC-MS/MS analysis; format: ADME, organism-based; conditions: in vivo; outline: as §1
[25] = Cardiotoxicity in human iPSC derived cardiomyocytes assessed as change in heart rate at 1 nM measured over 2 hrs by multi-electrode array relative to control; format: toxicity, cell-based; conditions: stem cell-derived cardiomyocyte, 0.001 µM; outline: as §2
Rattus norvegicus [26] = experiment: Antiinflammatory activity in complete freund's adjuvant-induced Lewis rat model of arthritis assessed as effective dose administered via oral gavage once daily by plethysmometric method; format: functional
[27] = Terminal half life in dog at 1 mg/kg, po; format: ADME, organism-based, Canis lupus familiaris; conditions: in vivo, read-out: beta t1/2 (converted)
[28] = Terminal half life in Sprague- Dawley rat at 2 mg/kg, iv; format: ADME, organism-based; conditions: in vivo, read-out: beta t1/2 (converted); outline: as §4
[29] = AUC ratio in orally dosed Beagle dog blood assessed as phosphate metabolite to parent compound; format: ADME, organism-based, Canis lupus familiaris; conditions: in vivo, po; outline: as §3
[30] = Volume of distribution at steady state in Sprague- Dawley rat at 2 mg/kg, iv; format: ADME, organism-based; conditions: in vivo, read-out: Vdss; outline: as §4
[31] = Clearance in Sprague- Dawley rat at 2 mg/kg, iv; format: ADME, organism-based; conditions: in vivo
Rattus norvegicus [32] = experiment: Antiinflammatory activity in complete freund's adjuvant-induced Lewis rat model of arthritis assessed as reduction in paw swelling at 0.3 mg/kg, po administered via gavage once daily and measured at day 13 to 20 by plethysmometric method relative to control; format: functional; parameters: scale not given: the % may be the effect or the level left; conditions: time 13-20 day

Row | SMILES | concentration at 4 h [4] [nM] | Activity [5] [%] | Ratio AUC [6] | fold change (FC) [7] | Activity [12] [%] | Ratio AUC [15] | half-life [16] [h] | Activity (Rattus norvegicus [17]) [%] | clearance [18] [mL/min/kg] | Vd [19] [L/kg] | half-life [20] [h] | concentration [22] [nM] | bioavailability [23] [%] | Ratio [24] | Activity [25] [%] | ED50 (Rattus norvegicus [26]) [mg/kg] | further results
1 | CCCCCCCCc1ccc(CCC(N)(CO)COP(=O)(O)O)cc1 (stereo not drawn) | – | – | – | – | – | – | – | – | – | – | – | – | – | – | – | – | EC50 [1]: 1.6 nM; IC50 [2]: 1.2 nM
2 | CCOCCCC1CCc2cc([C@H]3CC[C@](N)(CO)C3)ccc2C1 (single isomer, unassigned) | 172 | -29 | 0.73 | 1.2 | 83 | 0.9 | 26 | 78 | 7.4 | 8.4 | 21 | 110 | 76 | 1.8 | -14 | 0.3 | Activity (Rattus norvegicus [3]): inactive; clearance [8]: 6 mL/min/kg; Activity (Rattus norvegicus [9]): inactive; Vd [10]: 12 L/kg; bioavailability [11]: 45%; Activity (Rattus norvegicus [13]): 75%; half-life [14]: 29 h; Activity (Rattus norvegicus [21]): Dose-dependent effect
3 | COCCCCCC1CCc2cc([C@H]3CC[C@](N)(CO)C3)ccc2C1 (single isomer, unassigned; 24) | 188 | -23 | < 0.1 | 1.5 | 82 | 0.3 | 18 | 67 | 9.7 | 9.9 | 17 | 98 | 69 | 2.6 | -7 | 0.3 | half-life [27]: 81 h; half-life [28]: 19 h; Ratio AUC [29]: 0.31; Vd [30]: 13 L/kg; clearance [31]: 10 mL/min/kg; Activity (Rattus norvegicus [32]): 50%

Reference: ChEMBL document CHEMBL4732158, “Bicyclic Ligand-Biased Agonists of S1P: Exploring Side Chain Modifications to Modulate the PK, PD, and Safety Profiles” (J Med Chem, 2021)
